# Screening results deposited in PubChem by Sanford-Burnham Center for Chemical Genomics.
# mIAP block = inhibitors of mouse IAP, primary screen, biochemical, luminescence, uHTS. 330,000 tested, 0.2% active. inhibition, % at 10 µM. intestinal alkaline phosphatase [Mus musculus]. purified mouse IAP, CDP-Star luminescence, 30 min;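 active = inhibition of at least 40% at 10 µM in the primary screen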;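 note: plate controls were DMSO with enzyme for no effect and no enzyme wells for full effect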
# mIAP activ = activators of mouse IAP, primary screen, biochemical, luminescence, uHTS; muIAP, CDP-Star luminescence, 30 min; active compounds read high; 1 = vehicle-only enzyme signal, 0 = enzyme-free wells; intestinal alkaline phosphatase [Mus musculus]; 330,000 tested, 0.24% active; activation factor at 10 µM; AID 2805, 2010;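 active = activation factor of at least 2 at 20 µM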
#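 System: Mouse IAP enzyme | Also added: CDP-Star substrate | Dosing: Compounds dispensed in DMSO | Schedule: 30 min enzyme-substrate-compound incubation at room temperature | Technique: Chemiluminescence readout | Control set: DMSO-only wells and no-enzyme negative control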
# hIAP block = human IAP inhibitors, primary screen, biochemical, luminescence, uHTS. purified IAP, CDP-Star luminescence, 30 min. inhibition, % at 10 µM. 330,000 tested, 0.12% active. AID 2544, 2010;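 active = inhibition reaching a set limit with compound at 10 µM in the primary screen, cut at about 35% in these data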;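 note: plate controls were DMSO wells with enzyme for no effect and no-enzyme buffer wells for full effect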
# Target sequence (P09923 whole entry, looked up): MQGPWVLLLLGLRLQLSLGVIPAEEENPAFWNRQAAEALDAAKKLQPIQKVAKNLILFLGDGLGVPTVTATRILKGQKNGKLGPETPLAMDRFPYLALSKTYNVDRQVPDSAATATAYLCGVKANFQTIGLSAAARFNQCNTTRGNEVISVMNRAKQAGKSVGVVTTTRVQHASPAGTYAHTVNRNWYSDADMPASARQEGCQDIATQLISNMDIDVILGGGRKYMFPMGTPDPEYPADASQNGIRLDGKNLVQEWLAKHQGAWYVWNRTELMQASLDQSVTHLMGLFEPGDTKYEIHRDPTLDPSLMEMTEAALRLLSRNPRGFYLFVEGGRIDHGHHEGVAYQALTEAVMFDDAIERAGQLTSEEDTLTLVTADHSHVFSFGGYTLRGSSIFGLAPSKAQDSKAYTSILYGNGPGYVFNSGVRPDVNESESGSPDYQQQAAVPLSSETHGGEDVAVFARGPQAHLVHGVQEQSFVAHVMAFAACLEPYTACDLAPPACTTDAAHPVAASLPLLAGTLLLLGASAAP
# bIAP act = bovine intestinal alkaline phosphatase activators, primary screen, biochemical, bovine IAP, CDP-star luminescence | alkaline phosphatase, intestinal [Bos taurus] | purified bovine IAP, 30 min; active compounds read high; fold of DMSO-control signal, blank-subtracted | activation factor at 20 µM | 200,000 tested, 0.17% active;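 active = activation factor of 2 or more at 20 µM, a signal rise over negative controls twice the positive control's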
# hIAP activ = human IAP activators, primary screen, biochemical, luminescence, uHTS; Intestinal-type alkaline phosphatase (Homo sapiens), P09923; purified human IAP, CDP-Star luminescence, 30 min; active compounds read high; 1 = vehicle-only enzyme, 0 = enzyme-free background; activation factor at 10 µM; 330,000 tested, 0.16% active; AID 2524, 2010;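 active = activation factor of the enzyme at least 2-fold when tested at 20 µM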
# bIAP inhibitor = bovine intestinal alkaline phosphatase inhibitors, primary screen, selectivity assay for TNAP inhibitor project, biochemical, bovine IAP, CDP-star luminescence. alkaline phosphatase, intestinal [Bos taurus]. purified bovine IAP, 30 min. inhibition, % at 20 µM. 190,000 tested, under 10 active;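 active = over 50% inhibition of intestinal alkaline phosphatase at 20 µM in the single-dose screen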
#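 Assay system: bovine IAP enzyme; medium: DEA buffer 100 mM, pH 9.8, with MgCl2 1.0 mM, ZnCl2 0.02 mM; doses: 20 µM single dose; incubation: enzyme reaction for 30 min at room temperature; detection: CDP-star luminescence signal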
# The depositor's hits bear a star; i = inactive; . = no result given. Shown are actives, neighbours in structure and some others; about 0.79% of the full set was active somewhere.
SMILES,mIAP block,mIAP activ,hIAP block,bIAP act,hIAP activ,bIAP inhibitor
CCCCc1ccc(NC(=S)NCc2ccc(OC)cc2)cc1,-154.8,2.55*,-10.6,1,1.11,0.8
O=C(O)Cc1ccc(S(=O)(=O)Nc2ccccc2C(=O)O)cc1,3.3,0.967,9.8,1.1,0.902,-10.8
NC1=NC2(CCCCC2)n2c(nc3ccccc32)N1,-3.9,1.04,1.2,2.2*,0.988,-116.8
O=C(Nc1ccc(Cl)cc1)NC1(C(=O)NCCCN2CCOCC2)CCCCC1,-8.1,1.08,0.5,2.8*,0.995,-176.5
Cc1ccc(S(=O)(=O)NC2CC2)cc1[N+](=O)[O-],-2.5,1.02,-12.6,.,1.13,.
Cn1c(CNC(=O)CNC(=O)c2cccc(F)c2)cc(=O)n(C)c1=O,-2.9,1.03,2.9,.,0.971,.
CC(=O)Nc1csc2ccccc12,1.5,0.985,1.4,1,0.986,-4.0
COc1ccc(CCNC(=O)c2cc(-c3ccccc3)c(N3CCOCC3)s2)cc1OC,-115.2,2.15*,-43.3,.,1.43,.
COc1cccc(CNC(=O)CSCc2cnn(-c3ccccc3)c2-n2cccc2)c1OC,-1.5,1.01,-21.8,2.3*,1.22,-131.2
CC(=O)Nc1ccc(S(=O)(=O)N2CCN=C2SCc2ccccc2C)cc1,2.5,0.975,-4.4,.,1.04,.
COc1ccc(C(C)NC(=S)NCc2ccc(F)cc2)cc1OC (stereo unspecified),-12.7,1.13,-0.1,.,1,.
Cc1ccc(OCc2cc(C(=O)NC3CCCCC3)no2)cn1,-6.0,1.06,-17.3,.,1.17,.
C[C@H](CO)N1C[C@H](C)[C@@H](CN(C)C(=O)Nc2ccc3c(c2)OCO3)Oc2ccc(NC(=O)NC3CCCCC3)cc2C1=O,-129.0,2.29*,4.4,.,0.956,.
O=C(Nc1cccc(Cl)c1)C1C2CCC3C(CCC21)C3(Cl)Cl (stereo unspecified),-187.6,2.88*,10.2,0.9,0.898,14.4
Cc1ccc(N/C(N)=N/c2nc(CSc3nnc(C)s3)cc(=O)[nH]2)c(C)c1,-7.7,1.08,-67.0,2.1*,1.67,-110.7
C[C@H](NC(=O)c1ccccc1Cl)C(=O)OCc1cn2cc(Cl)ccc2n1,-7.1,1.07,-4.3,.,1.04,.
Cc1ccc(NS(=O)(=O)c2ccc(C(=O)Nc3nncs3)cc2)cc1,7.6,0.924,-12.4,.,1.12,.
COC(=O)CSc1nnc(Cc2ccccc2)n1-c1ccc(C)cc1,-6.2,1.06,6.0,1,0.94,-4.4
CCC(=O)NNC(=O)Cc1c(C)n(C(=O)c2ccc(Cl)cc2)c2ccc(OC)cc12,1.6,0.984,-29.0,.,1.29,.
O=C(NCc1ccccc1)NCC12CC3CC(CC(C3)C1)C2,-110.7,2.11*,-21.4,1,1.21,-0.8
C[C@@H]1CN([C@H](C)CO)C(=O)Cc2cc(NC(=O)Nc3ccccc3)ccc2O[C@@H]1CN(C)Cc1ccc2c(c1)OCO2,-113.4,2.13*,-9.3,.,1.09,.
CC(C)NC(=O)Nc1ccc2c(c1)C(=O)N([C@H](C)CO)C[C@H](C)[C@@H](CN(C)C(=O)Nc1ccc(C(F)(F)F)cc1)O2,-131.6,2.32*,-9.8,.,1.1,.
COc1ccc(S(=O)(=O)Nc2cccc(/C=C/C(=O)O)c2)cc1,-0.6,1.01,3.5,4.6*,0.965,-357.2
O=C1S/C(=C\C=C\c2ccco2)C(=O)N1c1ccccc1,75.5*,0.245,27.1,1,0.729,3.1
COC(=O)c1ccc(NC(=S)NC2CC3CCC2C3)cc1 (stereo unspecified),-201.7,3.02*,-14.7,1.2,1.15,-15.5
SMILES,mIAP block,mIAP activ,hIAP block,bIAP act,hIAP activ,bIAP inhibitor
Cc1ccc(N(CC(O)CN2C(=O)NC(C)(C)C2=O)S(=O)(=O)c2ccc(C)cc2)cc1 (stereo unspecified),-4.2,1.04,7.3,.,0.927,.
O=C(CSc1nnc(-c2ccncc2)o1)Nc1cc(Cl)ccc1C(=O)O,14.5,0.855,13.5,.,0.865,.
COc1cccc(/C=N/NC(=O)CNC(=O)COc2ccccc2)c1O,-2.1,1.02,-52.4,.,1.52,.
Oc1cc(O)cc(/C=C/c2ccc(O)c(O)c2)c1,78.2*,0.218,5.8,.,0.942,.
COCCCN1CN=C(Nc2nc3ccccc3o2)NC1,-0.7,1.01,-3.7,1.1,1.04,-5.3
CCn1c(C)nc2cc(C(=O)N/N=C/c3ccccc3)ccc21,7.6,0.924,9.4,0.9,0.906,5.2
COc1ccc(/C=C(\C#N)C(=O)OCC(=O)Nc2c(C)cccc2C(C)C)cc1,-5.6,1.06,0.7,1.2,0.993,-16.0
C[C@@H](C(=O)Nc1ccc2ccccc2c1)[C@@H]1C[C@@]1(C)[C@@H](NC(=O)OCc1ccccc1)c1ccccc1,-104.0,2.04*,-2.8,.,1.03,.
CS(=O)(=O)Cc1ccc(C(=O)NNC(=O)c2cc(-c3ccccc3)n[nH]2)cc1,20.7,0.793,-25.7,.,1.26,.
CCOC(=O)C1=C(COC(=O)c2nc(Cl)ccc2Cl)NC(=O)NC1C (stereo unspecified),0.7,0.993,-13.3,.,1.13,.
Cc1cccc(OCCCCCn2ccnc2)c1C,-6.3,1.06,-0.2,3*,1,-201.9
COc1ccc(S(=O)(=O)N2CCCC(C(=O)Nc3cccc(C(C)=O)c3)C2)cc1 (stereo unspecified),0.5,0.995,-14.1,2.5*,1.14,-148.5
CSc1ccc(CCNC(=O)c2cc(-c3ccccc3)c(N3CCOCC3)s2)cc1,-136.9,2.37*,-52.0,.,1.52,.
Cc1ccc(C)c(NC(=O)CN(C)C(=O)CC2OC(=O)c3ccccc32)c1 (stereo unspecified),1.0,0.99,-16.1,.,1.16,.
C[C@@H]1CN([C@H](C)CO)C(=O)c2cc(NC(=O)Nc3ccc(C(F)(F)F)cc3)ccc2O[C@H]1CN(C)S(=O)(=O)c1cccs1,-68.9,1.69,0.1,.,0.999,.
COc1cccc(NC(=O)C2CC2(c2cccc(OC)c2)c2cccc(OC)c2)c1 (stereo unspecified),-122.8,2.23*,6.5,0.8,0.935,23.3
